Variants at the floor of the assay were thinned out.
B1: tRNA (parent)
chain: GUUCCGUUGGCGUAAUGGUAACGCGUCUCCCUCCUAAGGAGAAGACUGCGGGUUCGAGUCCCGUACGGAACG

Variants of: B1
Test: yeast fitness relative to wild type (ratio to wild type); higher = fitter; tRNA-Arg(CCU), competitive growth, 37 C, YPD
Procedure, shortened: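 Amplicons of the tRNA-Arg(CCU) gene were sequenced, 100-nucleotide paired-end, from the start population and from each end population of a pooled yeast competition. The competition, in six parallel replicates, lasted 24 hours in YPD at 37°C. Fitness relative to wild type was calculated from changes in genotype frequencies. Genotypes had to have ≥ 100 starting reads, and estimates < 0.5 were set to 0.5.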

Q: With GAUCCGUUGGCGUACUGGUAACGCGUCUCCCUCCUAAGGAGAAGACUGCGGGUUCGAGUCCCGUACGGCACG [U2A A15C A69C] as the variant, how does the yeast fitness read?
A: ≤ 0.5

Q: With GAUCCGUUGGCGUCAUGGUAACGCGUCUCUCUCGUAAGGAGAAGUCUGCGGGUUCGAGUCCCGUACGGAACG [U2A A14C C30U C34G A45U] as the variant, how does the yeast fitness read?
A: ≤ 0.5

Q: For GAUCCGUUGGCGUAUUGGUAACGCGUCUCCCUCAUAAGCCGAAGACUGCGGGUUCCAGUCGGGUACGCAACG [U2A A15U C34A G39C A40C G56C C61G C62G G68C], which yeast fitness is on record?
A: ≤ 0.5

Q: For GAUCCGUUGGCGUACUGGUAACGCGUCUCGCUCCUAAGGAGAAGACUGCGGGUUCGAGUCCCGUACCGAACG [U2A A15C C30G G67C], which yeast fitness is on record?
A: ≤ 0.5

Q: For GAUCCGUUGGCGUAAUGGUCACGCGUCUCCCUCCUAAGGAGAAGACUGCGGGUUCGAGUCCCGUACGUAACG [U2A A20C G68U], which yeast fitness is on record?
A: 1.01

Q: For GAUCCGUUGGCGUACUGGUAACGCGUCUCCCUCCUAAGGAGAAGACUGCGGGUUCGACUCCCGUACGGAACG [U2A A15C G58C], which yeast fitness is on record?
A: ≤ 0.5

Q: For GAUCCGUUGGCGUCAUGGUAACGCGUCUCUCUCGUAAGGAGAAGACUGCGGGUUCGAGUCCCGUACGGAACG [U2A A14C C30U C34G], which yeast fitness is on record?
A: ≤ 0.5

Q: With GAUCCGUUGGCGUAAUGGUGACGCGUCUCCCUCCUAAGGAGAAGACUGCGGGUUCGAGUCCCGUACGGCACG [U2A A20G A69C] as the variant, how does the yeast fitness read?
A: 0.688

Q: For GAUCCGUUGGCGUUAUGGUAACGUGUCUCCCGCCUAAGGAGAAGACUGCGGGUUCGAGUCCCGUACGGAACG [U2A A14U C24U U32G], which yeast fitness is on record?
A: 0.672

Q: With GAUCCGUUGGCGUAAUGGUGACGCGUCUCCCUCCUAAGGAGAAGACUGCGGGUUCGAGUCCCGUACGGAACG [U2A A20G] as the variant, how does the yeast fitness read?
A: 0.838

Q: Which yeast fitness does the source give for GAUCCGUUGGCGUAAUGGUCACGCGUCUCCCUCCUAAGGAGAAGACUGCGGGUUCGAGUCCCGUACGGAACG [U2A A20C] here?
A: 0.928

Q: Which yeast fitness does the source give for GAUCCGUUGGCGUAUUGGUAACGCGUUUCACUCCUAAGGACAAGACUGAGGGUUGGAGUCACGUACGGAACG [U2A A15U C27U C30A G41C C49A C55G C61A] here?
A: ≤ 0.5

Q: Which yeast fitness does the source give for GAUCCGUUGGCGUCAUGGUGACGCGUCUCCCUCCUGAGGAGAAGACUGCGGGUUUGAGUCCCGUACGCAACG [U2A A14C A20G A36G C55U G68C] here?
A: 0.595

Q: Which yeast fitness does the source give for GAUCCGUUGGCGUACUGGUAACGCGUCUCGCUCCUAAGGAGAAGACUGCGGGUUCGAGUCCCGUACGGAACG [U2A A15C C30G] here?
A: ≤ 0.5

Q: With GAUCCGUUGGCGUGAUGGUAAGGCGUCUCGCUCCUAAGGAGAAGACAGCGGGUUCGAGUCCCGUACGGAACG [U2A A14G C22G C30G U47A] as the variant, how does the yeast fitness read?
A: ≤ 0.5

Q: For GAUCCGUUGGCGUAAUGGUCACGCGUUUCCCUCCUAAGGAGAAGACUGCGGGUUCGACUCCCGUACGGCACG [U2A A20C C27U G58C A69C], which yeast fitness is on record?
A: ≤ 0.5

Q: Which yeast fitness does the source give for GAUCCGUUGGCGUUAUGGUAGCGCGUCUCCCUCCUAAGGAGAAGAGUGCGGGUUCGUGUCCCGUAUGGAACG [U2A A14U A21G C46G A57U C66U] here?
A: 0.56

Q: With GAUCCGUUGGCGUAAUGGUCACGCGUCUCCCUCCUAGGGAGAAGACUGCGGGUUCGAGUCCCGUACGGAACG [U2A A20C A37G] as the variant, how does the yeast fitness read?
A: 0.529

Q: For GAUCCGUUGGCGUUAUGGUAACGCGUCUGCCUCCUAAGGAGAACACUGCGGGUUCGAGUCCCGUACGGAACG [U2A A14U C29G G44C], which yeast fitness is on record?
A: 0.534

Q: With GAUCCGUUGGCGUUAUGGUAACGCGUCUCCCUCCUAAGGAGAAGACUGCGGGUUCGAGUCCCGUACGGAACG [U2A A14U] as the variant, how does the yeast fitness read?
A: 0.682

Q: With GAUCCGUUGGCGUGAUGGUAACGCGUCUCCCUCCUAUGGAGAAGACUGCGGGUACGAGUCCCGUACGGAACG [U2A A14G A37U U54A] as the variant, how does the yeast fitness read?
A: ≤ 0.5

Q: Which yeast fitness does the source give for GAUCCGUUGGCGUAAUGGUCACGCGUCUCCCUCCUAAGGAGAAGACUGCGGGUUUGAGUCCCGUACGGAACG [U2A A20C C55U] here?
A: 0.582

Q: Which yeast fitness does the source give for GAUCCGUUGGCGUAAUGGUCACGCGUCUCCCUCCUAAGGGGAAGACUGCGGGUUCGAGUCCCGUACGGAACG [U2A A20C A40G] here?
A: 0.633

Q: For GAUCCGUUGGCGUUAUGGUAACGCGUCUCCCUCCUAAGGAGAAGAUUGCGGGUUCGAGUCCCGUACGGAACG [U2A A14U C46U], which yeast fitness is on record?
A: 0.595

Q: For GAUCCGUUGGCGUCAUGGUAACGCGUCUCCCUCCUAAGGAGAAGACUCCGGGUUCGAGUCCCGUACGGAACG [U2A A14C G48C], which yeast fitness is on record?
A: ≤ 0.5

Q: For GAUCCGUUGGCGUAAUGGUCACGCGUCUCCCUCCUAAGGAGAAGACUGCGGGUUCGAGUCCCGUACGGCACG [U2A A20C A69C], which yeast fitness is on record?
A: 0.78

Q: With GAUCCGUUGGCGUAUUCGUAACGCGUCUCCCUCCUAAGGAGAAGACUGCGAGUUCGAGUCCCGUACGGAACG [U2A A15U G17C G51A] as the variant, how does the yeast fitness read?
A: ≤ 0.5

Q: Which yeast fitness does the source give for GAUCCGUUGGCGUAAUGGUGACGGGUCUCGCUCCUAAGGAGAAGACUGCGGGUUCGAGUCCCGUACGGAACG [U2A A20G C24G C30G] here?
A: ≤ 0.5

Q: With GAUCCGUUGGCGUCAUGGUAACGCGUCUCUCUCGUAAGGAGAAGACUGCGAGUUCGAGUCCCGUACGGAACG [U2A A14C C30U C34G G51A] as the variant, how does the yeast fitness read?
A: ≤ 0.5

Q: Which yeast fitness does the source give for GAUCCGUUGGCGUACUGGUAACGCGUCUCCCUCCUAAGGAGAAGACUGCGGGUUCGAGUCCCGUACGGAACG [U2A A15C] here?
A: 0.685

Q: For GAUCCGUUGGCGUAUUGGUAACGCGUCUCCCUCCUAAGGAGAAGACUGCGGGUUCGAGUCCCGUACGGAACG [U2A A15U], which yeast fitness is on record?
A: 0.753

Q: With GAUCCGUUGGCGUAGUGGUAACGCGUCUCCGUCCUAAGGUGAAGACUGCGGGUUCGAGUGCCGUACAGAACG [U2A A15G C31G A40U C60G G67A] as the variant, how does the yeast fitness read?
A: ≤ 0.5

Q: For GAUCCGUUGGCGUAAUGGUCACGCGUCUCCCUCCUAAGGAGAAGACUCCGGGUUCGAGUCCCGUACCGAACG [U2A A20C G48C G67C], which yeast fitness is on record?
A: ≤ 0.5

Q: For GAUCCGUUGGCGUGAUGGUAACGCCUCUCCCUCCUAAGGAGAAGACCCCGGGUUCGAGUCCCGUACGGAACG [U2A A14G G25C U47C G48C], which yeast fitness is on record?
A: 0.573

Q: Which yeast fitness does the source give for GAUCCGUUGGCGUCAUGGUAACGCGUCUCCCUCCUAAGGAGAAGACUGCAGGUUCGAGUCCCCUACGGAACG [U2A A14C G50A G63C] here?
A: ≤ 0.5

Q: Which yeast fitness does the source give for GAUCCGUUGGCGUACUGGUAACGCGUCUCCCUCCUAAGGAGAAGACCGCGGGUUCGAGUCCCGUACGGAACG [U2A A15C U47C] here?
A: ≤ 0.5

Q: For GAUCCGUUGGCGUAGUGGUAACGCGUCUUCCUCCUAAGGAAAAGACUGCGGGUUCGAGUCCCGUACGGAACG [U2A A15G C29U G41A], which yeast fitness is on record?
A: ≤ 0.5

Q: Which yeast fitness does the source give for GAUCCGUUGGCGUAGUGGUAACGCGUCUCCCUCCUAUGGAGAAGACUGGGGGUUCGAGUCCCGUACGGAACG [U2A A15G A37U C49G] here?
A: ≤ 0.5

— the RNAGym collection of RNA variant scans (doi:10.1126/science.aae0568)
